The values that follow come from ChEMBL document CHEMBL4428077, “Synthesis and Biological Evaluation of N-((1-(4-(Sulfonyl)piperazin-1-yl)cycloalkyl)methyl)benzamide Inhibitors of Glycine Transporter-1” (J Med Chem, 2016).

pIC50: −log10 of the molar value.

One data set relates to Rattus norvegicus. In words: In vivo inhibition of glycine transporter-1 in Sprague-Dawley rat assessed as increase in medial prefrontal cortex glycine level at 3 to 10 mg/kg, po administered through oral gavage measured after 80 to 300 mins by LC-MS/MS analysis relative to control. It counts as functional. The arrangement: scale not given: the % may be the effect or the level left. In outline: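 Freely moving drug-naive adult male Sprague-Dawley rats, n = 5-6 per group, given 1.5, 4.7 or 15.7 μmol/kg by oral gavage at t = 0. Vehicle was 5% Solutol / 20% Captisol in 25 mM PBS, pH 2. mPFC dialysate was sampled over 5 h and analysed by HPLC-MS/MS. Values were normalized to basal levels (t = -80 to 0 min). Two-way repeated-measures ANOVA with Student-Newman-Keuls test.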

The nature of data set [1]: Oral bioavailability in Sprague-Dawley rat at 10 mg/kg administered as single dose measured up to 24 hrs post dose by LC-MS/MS analysis. Type of data set: ADME, organism-based. To be noted: in vivo. In a few lines:
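Male Sprague-Dawley rats, n = 3 per group. Dosing was 3.1 μmol/kg IV (5% DMSO / 10% Solutol in saline, 5 mL/kg) and 15.7 μmol/kg PO (5% Solutol / 10% Captisol in 25 mM PBS, pH 2). F = (AUC_INF,po × Dose_iv)/(AUC_INF,iv × Dose_po). Mean ± SD.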

A short description of data set [2]: Volume of distribution at steady state in Sprague-Dawley rat at 10 mg/kg, po or 2 mg/kg, iv administered as single dose measured up to 24 hrs post dose by LC-MS/MS analysis. To be noted: in vivo, read-out: Vdss. It counts as ADME, organism-based. In outline: (§1)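 Groups of three drug-naive adult male Sprague–Dawley rats, single dose: IV 3.1 μmol/kg in 5% DMSO/10% Solutol in saline (5 mL/kg), or PO 15.7 μmol/kg in 5% Solutol/10% Captisol in 25 mM PBS adjusted to pH 2 with HCl. Plasma concentration–time data give the parameters; mean ± SD.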

Data set [3] in a line: Drug level in cynomolgus monkey CSF at 10 mg/kg, po measured at 24 hrs post dose by LC-MS/MS analysis. To be noted: read-out: Drug uptake. Type of data set: ADME, organism-based, Macaca fascicularis, Cerebrospinal fluid. In a few lines: (§2)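 Cynomolgus monkeys (n = 3/group) fitted with subcutaneous CSF ports were dosed orally at 0.4−15.7 μmol/kg in 5% Solutol plus 20% Captisol in 25 mM PBS, pH 2. CSF (about 0.30 mL) and blood were sampled predose and at 0.5, 1, 2, 3, 4, 8, 12 and 24 h. Quantitation limit 1.0 ng/mL; mean ± SD.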

A short description of data set [4]: Drug level in cynomolgus monkey plasma at 10 mg/kg, po measured at 0.5 hr post dose by LC-MS/MS analysis. Type of data set: ADME, organism-based, Macaca fascicularis. In outline:
as §2

The nature of data set [5]: Tmax in cynomolgus monkey plasma at 5 mg/kg, po by LC-MS/MS analysis. It counts as ADME, organism-based, Macaca fascicularis. In a few lines:
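Three female cynomolgus monkeys per group, single dose: IV 1.5 μmol/kg in 5% DMSO/10% Solutol in saline, pH 6.5 (2 mL/kg), or PO 7.8 μmol/kg in 5% Solutol in 20% Captisol, 25 mM PBS, pH 2 (5 mL/kg). Parameters come from plasma concentration–time data; mean ± SD.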

Data set [6] can be described thus: Drug level in cynomolgus monkey CSF at 10 mg/kg, po measured at 1 hr post dose by LC-MS/MS analysis. Type of data set: ADME, organism-based, Macaca fascicularis, Cerebrospinal fluid. To be noted: read-out: Drug uptake. In a few lines:
as §2

The target in another data set is Cytochrome P450 2D6 (Homo sapiens, UniProt P10635). Briefly: Inhibition of CYP2D6 (unknown origin). It counts as ADME.
The nature of data set [7]: Ratio of drug level in CSF to unbound plasma concentration in Sprague-Dawley rat at 3 to 10 mg/kg, po measured 2 hrs post dose by LC-MS/MS analysis. It counts as ADME, organism-based. Particulars: in vivo. In a few lines:
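Drug-naive male Sprague–Dawley rats (n = 4–5/group) were dosed orally in 5% Solutol/10% Captisol in 25 mM PBS, pH 2, and euthanized by CO2 2 h post-dose. CSF (50–100 μL) was taken from the cisterna magna, and brain and plasma were collected; drug was measured in each matrix. Quantitation limit 1.0 ng/mL.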

The nature of data set [8]: Oral bioavailability in cynomolgus monkey at 5 mg/kg measured up to 24 hrs post dose by LC-MS/MS analysis. Type of data set: ADME, organism-based, Macaca fascicularis. To be noted: in vivo. In outline: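 Three female cynomolgus monkeys per group; single oral dose of 7.8 μmol/kg in 5% Solutol in 20% Captisol, 25 mM PBS, pH 2 (5 mL/kg), with a separate IV arm at 1.5 μmol/kg in 5% DMSO/10% Solutol in saline, pH 6.5 (2 mL/kg). F = (AUC_INFpo × Dose_iv)/(AUC_INFiv × Dose_po); mean ± SD.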

Data set [9] can be described thus: AUClast in Sprague-Dawley rat plasma at 10 mg/kg, po or 2 mg/kg, iv administered as single dose measured up to 24 hrs post dose by LC-MS/MS analysis. Type of data set: ADME, organism-based. In a few lines: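 Single-dose PK in drug-naive adult male Sprague−Dawley rats, n = 3 per group: 3.1 μmol/kg IV in 5% DMSO/10% Solutol in saline (5 mL/kg), or 15.7 μmol/kg PO in 5% Solutol/10% Captisol in 25 mM PBS, pH adjusted to 2 with HCl. Plasma parameters reported as mean ± SD.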

A short description of data set [10]: Apparent permeability from apical to basolateral side in human Caco2 cells. It counts as ADME, cell-based. Particulars: Caco-2. In outline: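 Caco-2 monolayer permeability measured in both the A-to-B and B-to-A directions and reported as P_app (×10⁻⁶ cm/s).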
A short description of data set [11]: Total clearance in Sprague-Dawley rat at 10 mg/kg, po or 2 mg/kg, iv administered as single dose measured up to 24 hrs post dose by LC-MS/MS analysis. Type of data set: ADME, organism-based. To be noted: in vivo. In a few lines: as §1
A short description of data set [12]: Drug level in Sprague-Dawley rat plasma at 100 mg/kg, po measured 2 hrs post dose by LC-MS/MS analysis. It counts as ADME, organism-based. In a few lines:
(§3)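 Drug-naive Sprague−Dawley rats (n = 4−5/group) were dosed orally once in 5% Solutol plus 20% Captisol in 25 mM PBS, pH 2, and euthanized 2 h later by CO₂. CSF was drawn from the cisterna magna. Drug was measured in CSF, brain and plasma; data as mean ± SEM.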

Data set [13] can be described thus: Drug level in Sprague-Dawley rat plasma at 1 mg/kg, po qd for 5 days measured 2 hrs post last dose by LC-MS/MS analysis. It counts as ADME, organism-based. In a few lines:
(§4)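 Drug-naive Sprague−Dawley rats (n = 5/group) were dosed orally once daily for 5 days in 5% Solutol plus 20% Captisol in 25 mM PBS, pH 2, and sacrificed 2 h after the last dose. Drug was measured in CSF, brain and plasma; mean ± SEM.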

Data set [14] is described as follows: Drug level in Sprague-Dawley rat plasma at 30 mg/kg, po measured 2 hrs post dose by LC-MS/MS analysis. It counts as ADME, organism-based. In a few lines: as §3
A short description of data set [15]: Drug level in Sprague-Dawley rat plasma at 10 mg/kg, po qd for 5 days measured 2 hrs post last dose by LC-MS/MS analysis. It counts as ADME, organism-based. In a few lines:
as §4

Data set [16] in a line: Drug level in Sprague-Dawley rat brain at 100 mg/kg, po measured 2 hrs post dose by LC-MS/MS analysis. It counts as ADME, organism-based. To be noted: read-out: Drug uptake. In outline:
as §3

Sequence of Cytochrome P450 2D6 (P10635 whole entry): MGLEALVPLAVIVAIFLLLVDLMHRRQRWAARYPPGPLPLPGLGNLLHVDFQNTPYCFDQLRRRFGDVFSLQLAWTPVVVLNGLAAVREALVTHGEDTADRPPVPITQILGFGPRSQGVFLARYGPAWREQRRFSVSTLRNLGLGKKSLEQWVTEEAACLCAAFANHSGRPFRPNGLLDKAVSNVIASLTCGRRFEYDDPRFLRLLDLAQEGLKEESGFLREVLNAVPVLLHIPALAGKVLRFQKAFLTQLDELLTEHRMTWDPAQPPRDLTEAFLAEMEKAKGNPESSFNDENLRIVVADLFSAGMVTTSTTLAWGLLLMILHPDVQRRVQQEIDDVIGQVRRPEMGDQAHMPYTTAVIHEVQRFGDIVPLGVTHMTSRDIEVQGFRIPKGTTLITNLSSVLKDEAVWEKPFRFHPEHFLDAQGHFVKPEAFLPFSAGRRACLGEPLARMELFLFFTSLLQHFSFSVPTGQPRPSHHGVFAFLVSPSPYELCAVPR

`CC(NC(=O)c1ccc(C(F)(F)F)cc1Cl)C1(N2CCN(S(=O)(=O)c3cn(C)nn3)CC2)CCC(F)(F)CC1.Cl` (single isomer, unassigned; (+)): the Activity in the data set on Rattus norvegicus is listed as over 150%. Further, the bioavailability in data set [1] is 27.2%; in [8] it was 31%. In data set [2], the Vd amounted to 1.75 L/kg. Further, the concentration at 24 h in data set [3] came to 1.2 ng/mL. The concentration at 0.5 h in data set [4] was 67.9 ng/mL. The Tmax in data set [5] turned out to be 1.67 h. Moreover, in [6], the concentration at 1 h came out at 5.9 ng/mL. For the same molecule, the pIC50 at Cytochrome P450 2D6 is under 5.14. Further, the Ratio in data set [7] was over 0.1. Also, in data set [9], the AUC(0-t) at 24 h worked out at 1960 ng·h/mL. Moreover, the Papp A→B in [10] came out at 23.9 ×10⁻⁶ cm/s. In addition, in data set [11], the clearance turned out to be 23.3 mL/min/kg.

Turning to `Cl.Cn1cc(S(=O)(=O)N2CCN(C3(CNC(=O)c4ccc(C(F)(F)F)cc4Cl)CCC(F)(F)CC3)CC2)nn1`, the concentration at 2 h in data set [12] is 334 nM; in data set [13], 38.2 nM; in data set [14], 490 nM; in data set [15], 237 nM; in data set [16], 46.3 nM.
